Screening results as filed in PubChem.
The list is not random: actives were taken first. Their share in the collection is about 3.5%.
MrgX1 agonist: agonists of human MrgX1 receptor, primary screen, HEK293 cells, Fluo-4 calcium flux | Fluo-4 calcium fluorescence, agonist mode; stronger effect = higher value | B-score at 10 µM | actives 0.44% (n = 310,000) | AID 588627, 2011;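 active means calcium response B-score plate-corrected fluorescence ratio at least 3 library SD, with starting fluorescence B-score inside 5 SD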
Target sequence (Q96LB2 whole entry, looked up): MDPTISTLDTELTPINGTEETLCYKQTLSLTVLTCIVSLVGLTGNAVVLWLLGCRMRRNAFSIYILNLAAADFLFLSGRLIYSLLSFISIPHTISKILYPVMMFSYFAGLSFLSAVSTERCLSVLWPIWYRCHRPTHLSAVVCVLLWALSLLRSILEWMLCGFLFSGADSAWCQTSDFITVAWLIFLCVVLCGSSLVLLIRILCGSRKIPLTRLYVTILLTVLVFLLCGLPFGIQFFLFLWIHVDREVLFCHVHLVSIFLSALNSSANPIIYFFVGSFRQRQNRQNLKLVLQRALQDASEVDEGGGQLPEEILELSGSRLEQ
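Material: MrgX1-expressing HEK293 cells / Dosing: compound as first of three additions / Incubation: overnight seeding, then 1 h dark dye loading / Signal: Fluo-4 NW calcium fluorescence / Evaluation: B-scored fluorescence response ratio / Benchmarks: positive and negative control wells on each plate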
MrgX1 PAM: positive allosteric modulators of MrgX1, primary screen, HEK293 cells, Fluo-4 calcium flux | Mas-related G-protein coupled receptor member X1 (Homo sapiens), Q96LB2 | FDSS; stronger effect = higher value | B-score at 10 µM | actives 0.63% (n = 310,000) | AID 588675, 2011;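 active means plate-corrected calcium response at least 3 library SD above typical, normal starting fluorescence, not activating the receptor alone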;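 further: compound read alongside a low EC10 to EC30 dose of BAM8-22 agonist; peak minus trough fluorescence over baseline measured at the second addition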
RGS4 inh: RGS4 inhibitors, primary screen, cell-based, HEK293 M3R inducible RGS4, calcium flux | Regulator of G-protein signaling 4 (Homo sapiens), P49798 | actives 0.45% (n = 310,000) | AID 463165, 2010 | Fluo-4 calcium flux; stronger effect = higher value; triggered by carbachol at its EC20 | B-score at 10 µM;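 active means B-score, a plate-corrected calcium signal, over three deviations above library mean, with baseline fluorescence within five deviations of library mean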;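 further: RGS4 expression induced by doxycycline in cells with stable M3 receptor; B-score is computed from the integrated fluorescence ratio over baseline after carbachol; higher B-score means a larger calcium signal and so more RGS4 inhibition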
Target sequence (P49798 whole entry, looked up): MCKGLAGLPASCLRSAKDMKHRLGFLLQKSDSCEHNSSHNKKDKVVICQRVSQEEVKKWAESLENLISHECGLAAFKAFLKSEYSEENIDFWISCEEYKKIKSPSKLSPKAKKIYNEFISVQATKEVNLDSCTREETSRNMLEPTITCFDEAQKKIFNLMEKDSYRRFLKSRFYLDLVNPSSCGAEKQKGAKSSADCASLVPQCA
RGS4 act: RGS4 potentiators or activators, primary screen, cell-based, HEK293 M3R inducible RGS4, calcium flux; carbachol calcium flux Fluo4; stronger effect = lower value; B-score at 10 µM; actives 0.92% (n = 310,000); AID 463111, 2010;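 active means B-score of the integrated calcium signal more than 4 SD below the library mean, with starting fluorescence not abnormally high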;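 further: negative B-score means reduced calcium response which marks RGS4 activation or potentiation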
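Reagent: ECmax carbachol challenge; Test system: M3R-expressing HEK293 line, RGS4 induced by doxycycline; Schedule: overnight RGS4 induction, 30 min dye load 37 °C, 20 min compound RT; Detection: calcium dye Fluo4 fluorescence; Read-out: Agonist-evoked peak-minus-minimum fluorescence over baseline, integrated ratio, B score.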
MrgX1 antagonist: antagonists of human MrgX1 receptor, primary screen, HEK293 cells, Fluo-4 calcium flux; actives 1.3% (n = 310,000); Mas-related G-protein coupled receptor member X1 (Homo sapiens), Q96LB2; B-score at 10 µM; BAM8-22 antagonism; stronger effect = lower value;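 active means calcium-response B-score plate-corrected more than 3 library SD below zero, starting fluorescence within 5 deviations, no agonist response on first addition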;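 further: peak minus trough fluorescence over baseline after final BAM8-22 challenge near maximal dose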
MrgX1 ag confirm: MrgX1 receptor agonists, duplicate retest, confirmation, HEK293 cells, Fluo-4 calcium flux | shares compounds with MrgX1 agonist | actives 78% (n = 600) | Fluo-4 calcium fluorescence, FDSS | activation, % at 10 µM;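 active means calcium signal rise, corrected for plate position, at least 3 library SD high, with starting brightness within 5 such deviations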
HEK293 Ca flux: nonspecific calcium signal in parental HEK293, confirmation, counter-screen for MrgX1 antagonist project, parental HEK293 cells, Fluo-4 calcium flux | fluorescence ratio F(max-min)/F0 at 10 µM | actives 2% (n = 4,000) | shares compounds with MrgX1 antagonist | Fluo-4 calcium fluorescence, FDSS;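 active means duplicate-averaged calcium fluorescence ratio at least three times the standard deviation of buffer wells, a nonspecific response in parental cells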
HEK293 Ca counter: calcium response in parental HEK293 cells, primary screen, counter-screen for MrgX1 allosteric activator project, cell-based, Fluo-4 calcium flux, duplicate | shares compounds with MrgX1 antagonist | Fluo-4 fluorescence ratio; stronger effect = higher value | fluorescence ratio F(max-min)/F0 at 10 µM | actives 0.4% (n = 4,000) | AID 624114, 2012;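 active means calcium fluorescence ratio, averaged over duplicates, at least 3 SD of the buffer-well ratio, meaning a nonspecific response in receptor-free cells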;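 further: untransfected parental HEK293 lacking MrgX1 used as counterscreen for MrgX1 allosteric activators; fluorescence change taken during the second addition on a kinetic imager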
HEK293 Ca cntr2: calcium response in parental HEK293 cells, primary screen, counter-screen for MrgX1 agonist project, cell-based, Fluo-4 calcium flux, duplicate, agonist mode; shares compounds with MrgX1 antagonist; actives 8.7% (n = 4,000); fluorescence ratio F(max-min)/F0 at 10 µM; Fluo-4 calcium fluorescence (FDSS); stronger effect = higher value;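 active means calcium fluorescence ratio at least three times the spread of buffer wells, meaning a non-specific response in parental cells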
* marks the source's active call; other numbers are inactive results; i = inactive; nt = not tested or not shown.

SMILES | MrgX1 agonist | MrgX1 PAM | RGS4 inh | RGS4 act | MrgX1 antagonist | MrgX1 ag confirm | HEK293 Ca flux | HEK293 Ca counter | HEK293 Ca cntr2
CC(C)Oc1ccc(C(=O)N2CCN(C(=O)c3ccco3)CC2)cc1 | i | i | i | i | i | nt | nt | nt | nt
Cc1c2ccccc2nc2c(F)c(NCCO)c(F)c(F)c12 | 30* | i | i | i | i | i | 0.12* | i | i
CN1CCN(C2=Cc3ccccc3Sc3cc(F)c(F)cc32)CC1 | i | i | i | i | i | nt | nt | nt | nt
Cc1cc2c(=O)oc(-c3ccccc3Br)nc2s1 | nt | nt | i | i | nt | nt | nt | nt | nt
Nc1nc2ccc(S(=O)(=O)N3CCCCC3)cc2s1 | 43* | i | i | i | i | 256%* | i | i | 53*
Cc1ccc(-c2csc3ncn(CC(=O)N4CCOCC4)c(=O)c23)cc1C | 32* | i | i | i | i | 135%* | i | i | i
c1ccc(-c2nc3cccnc3nc2-c2ccccc2)cc1 | i | i | i | i | i | nt | nt | nt | nt
COc1ccc(N=C(N)SCc2ccccn2)cc1 | 87* | i | i | i | i | 341%* | i | i | 92*
c1ccc2c(c1)CNc1ccccc1C2 | 30* | i | i | i | i | 224%* | i | i | i
CC(=O)c1cccc(NC(=O)C2CCCCC2)c1 | i | i | i | i | i | nt | nt | nt | nt
COc1ccc(C(=O)NC(=S)NNC(=O)c2c(-c3ccccc3)noc2C)cc1OC | 81* | i | i | i | i | 222%* | i | i | 51*
O=C(NNC(=S)NC(=O)c1ccco1)c1ccc(F)cc1 | 69* | i | i | i | i | 201%* | i | i | 47*
N#C/C(=C\N1CCN(Cc2ccc3c(c2)OCO3)CC1)c1nc2ccccc2s1 | i | i | i | i | i | nt | nt | nt | nt
COc1ccc(N=Nc2c(C)[nH]c3ccccc23)cc1 | i | i | i | i | i | nt | nt | nt | nt
COc1cc(CN2CCCC(C(=O)N3CCc4ccccc4C3)C2)cc(OC)c1OC (stereo not drawn) | i | i | i | i | i | nt | nt | nt | nt
N#CCc1nc2ccc(S(=O)(=O)N3CCOCC3)cc2s1 | i | i | i | i | i | nt | nt | nt | nt
c1ccc2[nH]c3cc4ncnc4cc3nc2c1 | i | i | i | i | i | nt | nt | nt | nt
COC(=O)c1ccccc1NC(=S)NC(=O)c1ccc(C)cc1 | 37* | i | i | i | i | i | i | i | i
O=C(CCCCC(=O)NC1CCCC1)NC1CCCC1 | 40* | i | i | i | i | i | i | i | i
O=[N+]([O-])c1ccccc1S(=O)(=O)N1CCN(C2CCCC2)CC1 | i | i | i | i | i | nt | nt | nt | nt
COc1ccc(NC(=S)N(CCN2CCOCC2)C2CCN(C(C)=O)CC2)cc1Cl | 69* | i | i | i | i | i | i | i | i
CNC(=O)c1ccsc1NC(=O)CS(=O)(=O)c1ccccc1 | i | i | i | i | i | nt | nt | nt | nt
COc1ccc(C(=O)C2CCCN(S(=O)(=O)N(C)C)C2)c(C)c1 (stereo not drawn) | i | i | i | i | i | nt | nt | nt | nt
Cc1ccc(NC(=O)CCNS(=O)(=O)c2ccc(Br)cc2)cc1S(=O)(=O)N1CCOCC1 | i | i | i | i | i | nt | nt | nt | nt
CC1CCCCN1S(=O)(=O)c1ccc(C(=O)Nc2nnc(-c3ccccc3Cl)o2)cc1 (stereo not drawn) | 41* | i | i | i | i | 323%* | i | i | 63*
SMILES | MrgX1 agonist | MrgX1 PAM | RGS4 inh | RGS4 act | MrgX1 antagonist | MrgX1 ag confirm | HEK293 Ca flux | HEK293 Ca counter | HEK293 Ca cntr2
O=c1[nH]c2cc(S(=O)(=O)CCO)ccc2o1 | i | i | i | i | i | nt | nt | nt | nt
Fc1cccc(Cl)c1CN1CCN(c2nc3ccccc3s2)CC1 | 31* | i | i | i | i | 224%* | i | i | i
O=C1CSc2ccc(C(=O)NCCC3=CCCCC3)cc2N1 | 119* | i | i | i | i | i | i | i | i
O=C(NC(=S)NNC(=O)c1ccccc1O)c1cccs1 | 132* | i | i | i | i | 358%* | i | i | 71*
CN(CC(=O)Nc1c(Cl)cccc1Cl)C(=O)Cc1ccc(S(=O)(=O)N2CCOCC2)s1 | i | i | i | i | i | nt | nt | nt | nt
CCOc1ccccc1NC(=O)CSc1ccc(-c2ccco2)nn1 | i | i | i | i | i | nt | nt | nt | nt
CCCCn1c(SCC(=O)N2CCOCC2)nnc1-c1ccoc1C | i | i | i | i | i | nt | nt | nt | nt
Cc1cc2ccc3ccccc3c2cc1CN(C)C | i | i | i | i | i | nt | nt | nt | nt
CCOC(=O)c1sc(=NC(=O)CCSc2ccccc2)n(C)c1C | i | i | i | i | i | nt | nt | nt | nt
O=C(NC(=S)NNC(=O)[C@H]1C[C@@H]1c1ccccc1)c1cccc(F)c1 | 159* | i | i | i | i | 600%* | i | i | 105*
COc1cc(OC)cc(C2=NCCN2)c1 | i | i | i | i | i | nt | nt | nt | nt
Clc1ccc(-c2nc(N3CCCCC3)nc3ccccc23)cc1 | i | i | i | i | i | nt | nt | nt | nt
O=C(Nc1nnc(-c2ccc(F)cc2)o1)c1cc(Cl)sc1Cl | 114* | i | i | i | i | 527%* | i | i | 100*
